Data as given in ChEMBL document CHEMBL1250546, “Synthesis of non-purine analogs of 6-aryl-9-benzylpurines, and their antimycobacterial activities. Compounds modified in the imidazole ring” (Bioorg Med Chem, 2010).
Converted amounts (≈) assume the structure as drawn.

How the values were obtained:
Type in all cases: functional
[1] = test system: Mycobacterium tuberculosis; test: Antibacterial activity against multidrug-resistant Mycobacterium tuberculosis H37Rv carrying luxAB at 128 uM incubated for 10 days under low oxygen followed by 28 hrs normoxic recovery by low-oxygen-recovery assay relative to control
[2] = test system: Mycobacterium tuberculosis; test: Antibacterial activity against multidrug-resistant Mycobacterium tuberculosis H37Rv carrying luxAB incubated for 10 days under low oxygen followed by 28 hrs normoxic recovery by low-oxygen-recovery assay
Method in brief: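 Low-oxygen-recovery assay using low-oxygen-adapted M. tuberculosis H37Rv luxAB, which carries a luciferase reporter, in 7H12 medium in microplate format. Cultures were incubated 10 days under low oxygen, then given 28 h of normoxic recovery before luminescence was read. MIC is the lowest concentration giving at least a 90% luminescence reduction relative to untreated controls.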

[3] = test system: Mycobacterium tuberculosis; test: Antibacterial activity against clofazimine-resistant Mycobacterium tuberculosis after 7 days by microplate alamar blue assay; details: 168 h
[4] = test system: Mycobacterium tuberculosis; test: Antibacterial activity against rifampicin-resistant Mycobacterium tuberculosis after 7 days by microplate alamar blue assay; details: 168 h
[5] = test system: Mycobacterium tuberculosis; test: Antibacterial activity against streptomycin-resistant Mycobacterium tuberculosis after 7 days by microplate alamar blue assay; details: 168 h
[6] = test system: Mycobacterium tuberculosis; test: Antibacterial activity against kanamycin-resistant Mycobacterium tuberculosis after 7 days by microplate alamar blue assay; details: 168 h
Method in brief: (§1)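 Microplate alamar blue assay in 7H12 medium against M. tuberculosis H37Rv ATCC 27294 and against rifampicin-, isoniazid-, streptomycin- and kanamycin-resistant Mtb strains. Bacteria were incubated with test samples for 7 days, then fluorescence was read. MIC is the lowest concentration giving at least a 90% fluorescence reduction relative to untreated controls.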

[7] = test system: Mycobacterium tuberculosis; test: Antibacterial activity against isoniazid-resistant Mycobacterium tuberculosis after 7 days by microplate alamar blue assay; details: 168 h; method in brief: as §1

SMILES	inhibition at 128 µM [1] [%]	MIC [2] [µM]	MIC [3] [µM]	MIC [4] [µM]	MIC [5] [µM]	MIC [6] [µM]	MIC [7] [µM]
COc1ccc(Cn2nnc3c(-c4ccco4)ncnc32)cc1	61	> 128	–	–	–	–	–
COc1ccc(Cn2ncc3c(-c4ccco4)ncnc32)cc1	60	> 128	–	–	–	–	–
COc1ccc(Cn2ccc3c(-c4ccco4)ncnc32)cc1	82	> 128	0.16 (≈ 0.0489 µg/mL)	0.14 (≈ 0.0427 µg/mL)	0.18 (≈ 0.055 µg/mL)	0.1 (≈ 0.0305 µg/mL)	0.13 (≈ 0.0397 µg/mL)
COc1ccc(Cn2ccc3c(-c4cccs4)ncnc32)cc1	–	60 (≈ 19.3 µg/mL)	0.18 (≈ 0.0579 µg/mL)	0.13 (≈ 0.0418 µg/mL)	0.26 (≈ 0.0836 µg/mL)	0.12 (≈ 0.0386 µg/mL)	0.14 (≈ 0.045 µg/mL)
COc1ccc(Cn2ccc3c(-c4ccco4)nc(Cl)nc32)cc1	88	> 128	0.06 (≈ 0.0204 µg/mL)	0.1 (≈ 0.034 µg/mL)	0.08 (≈ 0.0272 µg/mL)	0.1 (≈ 0.034 µg/mL)	0.12 (≈ 0.0408 µg/mL)
COc1ccc(Cn2ccc3c(-c4cccs4)nc(Cl)nc32)cc1	–	120 (≈ 42.7 µg/mL)	< 0.05	0.14 (≈ 0.0498 µg/mL)	0.06 (≈ 0.0214 µg/mL)	0.08 (≈ 0.0285 µg/mL)	0.09 (≈ 0.032 µg/mL)
COc1ccc(Cn2ccc3c(-c4ccco4)nc(OC)nc32)cc1	–	87 (≈ 29.2 µg/mL)	0.07 (≈ 0.0235 µg/mL)	0.09 (≈ 0.0302 µg/mL)	0.09 (≈ 0.0302 µg/mL)	0.1 (≈ 0.0335 µg/mL)	0.09 (≈ 0.0302 µg/mL)
COc1ccc(Cn2cnc3c(-c4ccco4)ncnc32)cc1	88	> 128	–	–	–	–	–
COc1ccc(Cn2cnc3c(-c4ccco4)nc(Cl)nc32)cc1	82	> 128	0.47 (≈ 0.16 µg/mL)	0.15 (≈ 0.0511 µg/mL)	0.56 (≈ 0.191 µg/mL)	0.16 (≈ 0.0545 µg/mL)	0.15 (≈ 0.0511 µg/mL)
NNC(=O)c1ccncc1 [ISONIAZID]	–	–	–	0.25 (≈ 0.0343 µg/mL)	0.24 (≈ 0.0329 µg/mL)	0.39 (≈ 0.0535 µg/mL)	> 8
COc1c(N2C[C@@H]3CCCN[C@@H]3C2)c(F)cc2c(=O)c(C(=O)O)cn(C3CC3)c12 [MOXIFLOXACIN]	–	–	–	–	–	0.34 (≈ 0.136 µg/mL)	0.3 (≈ 0.12 µg/mL)
O=[N+]([O-])c1cn2c(n1)OC[C@@H](OCc1ccc(OC(F)(F)F)cc1)C2 [PRETOMANID]	–	–	0.54 (≈ 0.194 µg/mL)	0.17 (≈ 0.0611 µg/mL)	0.1 (≈ 0.0359 µg/mL)	0.22 (≈ 0.079 µg/mL)	0.07 (≈ 0.0251 µg/mL)
CO[C@H]1/C=C/O[C@@]2(C)Oc3c(C)c(O)c4c(O)c(c(/C=N/N5CCN(C)CC5)c(O)c4c3C2=O)NC(=O)/C(C)=C\C=C\[C@H](C)[C@H](O)[C@@H](C)[C@@H](O)[C@@H](C)[C@H](OC(C)=O)[C@@H]1C [RIFAMPIN]	–	–	0.02 (≈ 0.0165 µg/mL)	> 4	0.04 (≈ 0.0329 µg/mL)	0.02 (≈ 0.0165 µg/mL)	0.02 (≈ 0.0165 µg/mL)
CN[C@@H]1[C@H](O[C@H]2[C@H](O[C@H]3[C@H](O)[C@@H](O)[C@H](N=C(N)N)[C@@H](O)[C@@H]3N=C(N)N)O[C@@H](C)[C@]2(O)C=O)O[C@@H](CO)[C@H](O)[C@H]1O [STREPTOMYCIN]	–	–	0.33 (≈ 0.192 µg/mL)	0.21 (≈ 0.122 µg/mL)	> 16	0.98 (≈ 0.57 µg/mL)	0.13 (≈ 0.0756 µg/mL)
